High-throughput results: PubChem, several laboratories
An excerpt weighted towards active compounds, which were near 2.1% of everything screened.
RanGTP-Imp inh: inhibitors of RanGTP-importin-beta interaction, primary screen, biochemical, FRET, CFP-Ran, YFP-importin-beta, homogeneous; cell-free CFP-Ran/YFP-importin-beta FRET ratio; inhibition, % (test concentration not listed); 300,000 tested, 1.1% active; AID 2216;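 active = more than half of the replicate wells show a fall in the fluorescence ratio signal beyond about 16%, limit read from the data, passing the limit was not always enough; inconclusive = exactly half of the replicate wells pass the set limit; inactive = fewer than half of replicates pass the limit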
Runt-CBFb FRET: Runt domain-CBFb interaction inhibition; inhibition, % at 20 µM; AID 1496; Cerulean-Runt/Venus-CBFb FRET ratio 530/480, 1 h; 220,000 tested, 0.46% active;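 active = inhibition over about 50% at 20 µM in the single-dose screen, limit read from the data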
Target sequence (Q01196 whole entry, looked up, the tested form may be a part): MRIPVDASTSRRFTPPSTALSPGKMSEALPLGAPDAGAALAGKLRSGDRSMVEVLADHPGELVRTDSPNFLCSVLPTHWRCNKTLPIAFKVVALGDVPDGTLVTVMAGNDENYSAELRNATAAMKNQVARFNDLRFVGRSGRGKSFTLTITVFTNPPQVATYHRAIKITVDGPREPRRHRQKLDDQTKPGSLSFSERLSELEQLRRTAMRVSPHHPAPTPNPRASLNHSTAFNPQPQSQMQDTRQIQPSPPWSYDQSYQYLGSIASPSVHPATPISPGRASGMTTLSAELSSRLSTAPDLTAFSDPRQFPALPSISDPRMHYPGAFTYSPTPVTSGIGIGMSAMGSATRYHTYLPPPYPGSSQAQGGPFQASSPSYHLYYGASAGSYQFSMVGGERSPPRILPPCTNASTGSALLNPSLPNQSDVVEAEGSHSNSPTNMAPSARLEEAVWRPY
Target sequence (Q13951 whole entry, looked up, the tested form may be a part): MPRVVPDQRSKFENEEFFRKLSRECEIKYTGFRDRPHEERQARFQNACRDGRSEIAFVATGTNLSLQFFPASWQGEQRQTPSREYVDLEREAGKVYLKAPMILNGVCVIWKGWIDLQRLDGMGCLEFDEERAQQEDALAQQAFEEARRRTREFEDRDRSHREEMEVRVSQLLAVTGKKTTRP
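test system = Cerulean-Runt domain fusion protein, energy donor | probe or stimulus = Venus-CBFb binding partner, 100 nM | incubation = two 1 h room-temperature incubations shielded from light | detection = fluorescence energy transfer, 422 nm excitation, 530/480 nm emission | measure = loss of energy transfer signal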
Runt-SMMHC FRET: inhibitors of human RUNX1 Runt domain binding to CBFb-SMMHC; Q01196+Q13951; Cerulean-Runt/Venus-CBFb-SMMHC FRET ratio 530/480, 1 h; inhibition, % at 20 µM; 220,000 tested, 0.74% active;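 active = mean inhibition across duplicate retests at 20 µM reaching about 50%, limit read from the data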;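 note: inhibitors lower the FRET ratio by blocking Runt binding to CBFb-SMMHC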
FAS-TE inh: FAS thioesterase (human) inhibition; P49327; recombinant FAS-TE, OMFH fluorogenic substrate, fluorescence endpoint; inhibition, % at 15 µM; 360,000 tested, 0.67% active;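 active = compounds whose normalised, plate-corrected inhibition of enzyme fluorescence in the single-dose primary screen is 50% or more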
Calpain2 inh: calpain II (pig) inhibition; AID 1236; purified calpain II, fluorogenic peptide substrate, 30 min; inhibition, % at 16 µM; 220,000 tested, 0.37% active;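 active = inhibition above about 50%, limit read from the data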
Runt-CBFb TRFRET: inhibitors of human RUNX1 Runt domain binding to CBFb; shares compounds with Runt-CBFb FRET; TR-FRET RUNX1 Runt domain-CBFb binding; inhibition, % at 20 µM; 480 tested, 20% active; AID 1502; in the data active = inhibition above about 40%
YIC FRET counter: counter-screen: alters YIC FRET probe signal | shares compounds with RanGTP-Imp inh | Purified YIC probe, intramolecular FRET ratio YFP/CFP | IC50, µM | 1,000 tested, 40% active | AID 435026;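 active = fitted half-maximal inhibitory concentration no more than tenfold above the top dose tested; inconclusive = flat fit with 30 to 70% activity, or poor fit; inactive = half-maximal concentration beyond tenfold above the top dose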
Hits are given with their value; i = inactive; ? = inconclusive; nt = no result given.

SMILES	RanGTP-Imp inh	Runt-CBFb FRET	Runt-SMMHC FRET	FAS-TE inh	Calpain2 inh	Runt-CBFb TRFRET	others
CCOC(=O)c1cnc2ccc(C)cc2c1Sc1ccc(F)cc1	i	86	i	i	i	i
CCn1c(=S)sc2c(=O)n(-c3ccccc3)c(SCC(=O)NCc3ccco3)nc21	i	i	i	i	i	nt
Cc1ccc(Cn2c(SCCN3CCCCC3)nc3c2c(=O)[nH]c(=O)n3C)cc1	i	50	i	i	i	i
Cc1ccc(N(C(=O)CNC(=O)c2ccco2)C(C(=O)NC2CCCCC2)c2cccnc2)cc1C (stereo unspecified)	i	nt	nt	i	nt	nt
Cn1c(NC(=O)c2ccc(C(C)(C)C)cc2)cc(=O)n(C)c1=O	nt	i	i	i	i	nt
COc1ccc(Cn2c(O)c(C=Nc3ccccc3)c3ccccc3c2=O)cc1	i	i	i	i	i	nt
CCCNC(=O)C1CCN(S(=O)(=O)c2ccc(-c3nn[nH]n3)cc2)CC1	i	i	i	i	i	nt
Cc1cccc(C)c1NC(=S)N(Cc1ccccc1)Cc1cccs1	i	i	i	i	i	nt
Cc1cc(O)ccc1N/C=C(\C#N)c1nc2ccccc2o1	i	53	i	i	i	i
Cc1cc(O)c(-c2cc(O)c(C)cc2O)cc1O	i	58	80	i	i	43
Cn1c(=O)[nH]c(=O)c2c1nc(SCCN1CCCCC1)n2CCCc1ccccc1	nt	52	i	i	i	i
O=[N+]([O-])c1cccc(S(=O)(=O)Nc2ccc(S(=O)(=O)N3CCCC3)cc2)c1	i	nt	nt	i	nt	nt
CCc1nc2sc3c(O)cc(=O)[nH]c3c2cc1C	i	52	i	i	i	54
CCOc1ccc(NC(=O)COC(=O)C2COc3ccccc3O2)cc1 (stereo unspecified)	nt	nt	nt	i	nt	nt
S=c1nccc(-c2cccs2)[nH]1	i	65	i	i	i	i
Cc1ccc(C)c(N2CCN(C(=O)Cc3cn(C)c4ccccc34)CC2)c1	i	i	i	i	i	nt
CCCn1c(=NC(=O)c2ccncc2)c(C#N)cc2c(=O)n3cccc(C)c3nc21	nt	nt	nt	i	nt	nt
COCCN1C=C(C(=O)OC)C(c2cc(Br)c(OC)c(OC)c2)C(C(=O)OC)=C1	20	73	142	i	i	i	YIC FRET counter=31
Cc1c(NS(=O)(=O)c2ccc3c(c2)CCN3C(=O)C2CC2)c(=O)n(-c2ccccc2)n1C	i	57	i	i	i	i
Oc1cc(-n2cccn2)c(O)cc1-n1cccn1	i	53	100	i	i	i
CCOCCCNC(=O)/C(C#N)=C/c1cc(Br)c(O)c(Br)c1	38	68	116	i	i	i	YIC FRET counter=15
CCOC(=O)CSc1nc2sc(C)c(C)c2c(=O)n1C	i	i	i	i	i	nt
Cc1ccc(C)c(C(=O)COC(=O)C(C)N2C(=O)C3C4CCC(C4)C3C2=O)c1 (stereo unspecified)	i	nt	nt	i	nt	nt
CCOC(=O)N1CCN(C(=O)C2CC(=O)N(c3ccc(C)cc3)C2)CC1 (stereo unspecified)	i	nt	nt	i	nt	nt
CC1CCC(NC(=O)c2ccc(NC(=O)c3ccc(=O)[nH]c3)cc2)CC1 (stereo unspecified)	i	i	i	nt	i	nt
SMILES	RanGTP-Imp inh	Runt-CBFb FRET	Runt-SMMHC FRET	FAS-TE inh	Calpain2 inh	Runt-CBFb TRFRET	others
COc1ccc2nc(SCC(=O)NC3(C#N)CCCCC3)[nH]c2c1	nt	nt	nt	i	nt	nt
O=C(Cn1cc([N+](=O)[O-])cn1)N1CCN(c2ccccc2)CC1	i	nt	nt	i	nt	nt
CCOC(=O)N1CCC(NC(=O)c2ccc3c(c2)N(C)CCS3)CC1	nt	67	nt	i	i	50
CCCOc1ccccc1-c1nc2c([nH]1)c(=O)[nH]c(=O)n2C	75	75	133	i	i	i
CCCc1cc(=O)oc2c(C)c(OCC(=O)N3C[C@H]4C[C@@H](C3)c3cccc(=O)n3C4)ccc12	i	nt	nt	i	nt	nt
COCCN(C(=S)Nc1c(C)cc(C)cc1C)C(C)c1cccnc1 (stereo unspecified)	?	51	i	i	i	i
CCc1ccc(S(=O)(=O)Nc2ccc(-c3nc4cccnc4s3)cc2)s1	40	80	148	i	i	i	YIC FRET counter=9.7
O=C(COc1ccc(C(=O)c2ccccc2)cc1)NCC(=O)Nc1ccccc1Br	i	i	i	i	i	nt
CCOc1ccc(Nc2c3ccccc3nc3ccccc23)cc1	54	60	i	i	i	41	YIC FRET counter=i
CCCCn1c(NC(=O)c2ccc(Br)o2)c(S(=O)(=O)c2ccccc2)c2nc3ccccc3nc21	25	64	136	i	i	i	YIC FRET counter=4.9
CCNC(=S)N(Cc1cc2cc(C)ccc2[nH]c1=O)C1CCCC1	i	58	i	i	i	i
CCNC(=S)N(Cc1cc2c(C)ccc(C)c2[nH]c1=O)C1CCCC1	i	60	i	i	i	i
CCN(CC)c1ccc2cc(C(=O)Nc3cccnc3N3CCOCC3)c(=O)oc2c1	nt	59	79	nt	nt	i
Cc1ccc(C(=O)/C=C\C(=O)c2ccc(C)cc2)cc1	i	62	51	i	i	i
N#Cc1ccsc1NC(=O)C1CCN(S(=O)(=O)c2cccs2)CC1	i	nt	nt	i	nt	nt
CCCCOC(=O)Nc1ccccc1C(N)=O	?	51	i	i	i	i
Cc1ccc(S(=O)(=O)N2C[C@H]3[C@H]4C(=O)N(c5ccccc5)C(=O)[C@H]4CC(=O)[C@H]3[C@@H]2c2ccccc2F)cc1	nt	nt	nt	i	nt	nt
CCN1C2=C(C(=O)CCC2)C(c2ccc(O)c(Br)c2)C2=C1CCCC2=O	35	54	122	i	i	i	YIC FRET counter=8.4
NC(=O)c1nsc(C(=O)N(Cc2cccnc2)C(C(=O)NCc2ccc(F)cc2)c2ccc(F)cc2)c1N (stereo unspecified)	i	nt	nt	i	nt	nt
CCCC(C(=O)NC1CCCC1)N(C(=O)Cn1nnc(-c2ccc(C)o2)n1)c1ccccc1OC (stereo unspecified)	i	53	i	i	i	i
Cc1ccc(-c2nn(-c3ccccc3)cc2C=C2SC(=S)N(CCS(=O)(=O)O)C2=O)cc1	nt	nt	nt	i	nt	nt
CC(C)(C)OC(=O)N1CCC(NC(=O)c2nc[nH]c2C(=O)NCc2ccccc2)CC1	nt	nt	nt	i	nt	nt
COc1ccc2sc(C)cc(=O)c2c1	nt	nt	nt	i	nt	nt
CCN1C(=O)[C@H]2[C@@H](c3ccc(C)cc3)N3C(=O)N(c4ccccc4)C(=O)[C@@]3(Cc3ccccc3)[C@H]2C1=O	i	nt	nt	i	nt	nt
CC(=O)N1CCc2c(sc(NC(=O)c3ccc4c(c3)OCCO4)c2C#N)C1	39	65	90	i	i	i	YIC FRET counter=52
CCc1ccc(CN(C)C(=O)CC2C(=O)NCCN2Cc2ccoc2)cc1 (stereo unspecified)	i	i	i	i	i	nt
CCc1c(C)c2cc(Cl)c(O)c(CN3CCCCC3)c2oc1=O	22	85	156	i	i	i	YIC FRET counter=26
O=C(NNC(=O)c1cc(O)c(O)c(O)c1)NC1CCCCC1	i	55	i	i	i	61
CC(Oc1ccccc1)C(=O)N(CCC1=CCCCC1)c1c(N)n(Cc2ccccc2)c(=O)[nH]c1=O (stereo unspecified)	i	nt	nt	i	nt	nt
C=CCn1c(N)c(C(=O)OCCC)c2nc3ccccc3nc21	21	69	119	i	i	i	YIC FRET counter=i
